# Results reported in ChEMBL document CHEMBL3856288, “Amidate Prodrugs of Deoxythreosyl Nucleoside Phosphonates as Dual Inhibitors of HIV and HBV Replication” (J Med Chem, 2016).
# What was measured:
# [1] = Cytotoxicity against human MT4 cells assessed as decrease in cell viability after 5 days by MTT assay; format: toxicity, cell-based
# [2] = Selectivity index, ratio of CC50 for human MT4 cells to EC50 for HIV2 ROD infected in human MT4 cells; format: toxicity, cell-based; details: read-out: Ratio CC50/EC50
# [3] = Antiviral activity against HIV2 ROD infected in human MT4 cells assessed as protection against virus-induced cytopathic effect after 5 days by MTT assay; format: functional, cell-based, Human immunodeficiency virus type 2 (ISOLATE ROD); details: Human immunodeficiency virus 2, MT4, 120 h
# [4] = Selectivity ratio of CC50 for human HepG2(2.2.15) cells to EC50 for reduction in HBV ayw1 extracellular DNA copy number; details: read-out: Ratio CC50/EC50
# Outline: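 HepG2 2.2.15 cells (two HBV ayw1 genome copies), 1.5 × 10^4 cells/well in DMEM with 2% FBS and G418; compound dosed in triplicate and medium renewed on day 3. On day 6, Pronase-treated supernatant HBV DNA measured by TaqMan qPCR against a standard curve, giving EC50. MTS uptake gave CC50, and the ratio was calculated from these.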
# Hepatitis B virus [5] = assay: Antiviral activity against HBV ayw1 infected in human HepG2(2.2.15) cells assessed as reduction in viral replication by measuring extracellular viral DNA copy number after 6 days by real-time qPCR method; format: functional, cell-based; details: ayw1, HepG2 2.2.15, 144 h
# Outline: (§1)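 HepG2 2.2.15 cells (stable line carrying two copies of the HBV ayw1 genome) were seeded at 1.5 × 10^4 cells/well in DMEM with 2% FBS and G418. After 16−24 h, compound was added in triplicate, and medium plus compound was renewed on day 3. On day 6, supernatant was Pronase-treated and extracellular HBV DNA was quantified by TaqMan qPCR against an HBV DNA standard curve to give EC50/EC90. Cell viability was read by MTS uptake to give CC50.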
# [6] = Selectivity index, ratio of CC50 for human MT4 cells to EC50 for HIV1 3B infected in human MT4 cells; format: toxicity, cell-based; details: read-out: Ratio CC50/EC50
# [7] = system: Human immunodeficiency virus 1; assay: Antiviral activity against HIV1 3B infected in human MT4 cells assessed as protection against virus-induced cytopathic effect after 5 days by MTT assay; format: functional, cell-based; details: Human immunodeficiency virus 1, 3B, MT4, 120 h
# [8] = Cytotoxicity against human HepG2(2.2.15) cells assessed as reduction in cell viability by MTS assay; format: toxicity, cell-based; outline: as §1
# [9] = Half life in human liver microsomes at 0.1 uM in presence of NADPH-regenerating system by HPLC MS/MS method; format: ADME
# Outline: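 Pooled liver microsomes preincubated 10 min at 37 °C with NADPH-regenerating system (1 mM NADP, 5 mM G6P, 1 U/mL G6PDHase) in phosphate buffer pH 7.4, 3 mM MgCl2, 1 mM EDTA; compound added at 0.1 μM final; samples at 0, 15, 30, 45, 60 min quenched in acetonitrile/methanol, analysed by HPLC MS/MS.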
# Hepatitis B virus [10] = assay: Antiviral activity against HBV ayw1 infected in human HepG2(2.2.15) cells assessed as reduction in viral replication by measuring intracellular viral DNA copy number after 6 days by real-time qPCR method; format: functional, cell-based; details: ayw1, HepG2 2.2.15, 144 h
# Outline: (§2)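 The protocol was the same as the primary HepG2 2.2.15 assay (triplicate dosing, medium plus compound renewed on day 3, 6-day course). At the end, total intracellular DNA was isolated from the cells and HBV DNA copy number was measured by TaqMan qPCR to give EC50/EC90. CC50 came from MTS viability, and SI was taken as CC50/EC50.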
# [11] = Selectivity ratio of CC50 for human HepG2(2.2.15) cells to EC50 for reduction in HBV ayw1 intracellular DNA copy number; format: ADME, cell-based; details: read-out: Ratio CC50/EC50; outline: as §2
# [12] = Drug metabolism in acetone-d6/pH 7.6 Trizma buffer assessed as baker's yeast carboxypeptidase Y-mediated (S)-2-((((3R,5R)-5-(6-amino-9H-purin-9-yl)tetrahydrofuran-3-yloxy)methyl)oxidophosphorylamino)-4-(isopentyloxy)-4-oxobutanoate formation at 1 mg after 3 hrs by RP-HPLC/mass spectra analysis; format: ADME; details: saccharomyces cerevisiae, pH 7.6, 3 h
# [13] = Chemical stability of the compound in pH 1 phosphate buffer at 2 mg after 1 to 2 hrs by 31P NMR method; format: physicochemical
# Outline: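 Prodrug (2.0 mg) dissolved in 0.2 mL acetone-d6 plus 0.3 mL pH 1 buffer (equal parts 0.2 M HCl and 0.2 M KCl); in situ 31P NMR (202 MHz) at 37 °C, spectra recorded every 30 min over 14 h, tracking loss of the diastereomer peaks.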
# [14] = Half life in human liver S9 fraction at 100 uM by HPLC-UV method; format: ADME, subcellular
# Outline: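 Incubation started by adding human liver S9 fraction (4 mg/mL) at 37 °C; aliquots at 0, 10, 20, 30, 60 min quenched in acetonitrile, centrifuged, supernatant analysed by C18 HPLC with UV at 260 nm; parent peak area versus time 0 gave percent remaining and half-life.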
# [15] = Chemical stability of the compound in pH 8 phosphate buffer assessed as parent compound remaining at 2 mg after 14 hrs by 31P NMR method; format: physicochemical; details: read-out: Stability
# Outline: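 Prodrug (2 mg) in 0.2 mL acetone-d6 plus 0.3 mL pH 8 buffer (0.1 M Na2HPO4 adjusted with 0.1 M HCl); in situ 31P NMR (202 MHz) at 37 °C, spectra every 30 min over 14 h; parent remaining followed by diastereomer peak disappearance.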
EC50 (Hepatitis B virus [5]),EC90 (Hepatitis B virus [5]),SMILES,CC50 at 120 h [1],selectivity ratio [2],EC50 [3],selectivity ratio [4],selectivity ratio [6],EC50 [7],CC50 [8],half-life at 0.1 µM [9],EC50 (Hepatitis B virus [10]),EC90 (Hepatitis B virus [10]),selectivity ratio [11],Drug metabolism [12],Stability [13],half-life at 100 µM [14],remaining at 14 h [15]
0.28 µM,> 10 µM,CCCOC(=O)[C@H](Cc1ccccc1)NP(=O)(CO[C@H]1CO[C@@H](n2cc(C)c(=O)[nH]c2=O)C1)N[C@@H](Cc1ccccc1)C(=O)OCCC,56.6 µM,2780,0.0204 µM,> 36,1970,0.0292 µM,> 10 µM,,,,,,,,
0.5 µM,,Nc1ncnc2c1ncn2[C@H]1C[C@@H](OCP(=O)(O)O)CO1,≥ 315 µM,≥ 60,5.23 µM,> 200,≥ 67,4.69 µM,> 100 µM,,,,,,,,
> 100 µM,> 100 µM,CC(C)OC(=O)[C@H](C)NP(=O)(CO[C@H]1CO[C@@H](n2cnc3c(=O)[nH]c(N)nc32)C1)N[C@@H](C)C(=O)OC(C)C,≥ 97.6 µM,,> 97.6 µM,,,> 97.6 µM,> 100 µM,,,,,,,,
> 100 µM,,CCCOC(=O)[C@H](Cc1ccccc1)NP(=O)(CO[C@H]1CO[C@@H](n2cnc3c(=O)[nH]c(N)nc32)C1)N[C@@H](Cc1ccccc1)C(=O)OCCC,> 62 µM,,> 62 µM,,,> 62 µM,> 100 µM,,,,,,,,
> 100 µM,> 100 µM,Nc1nc2c(ncn2[C@H]2C[C@@H](OCP(=O)(O)O)CO2)c(=O)[nH]1,> 302 µM,,> 302 µM,,,> 302 µM,> 100 µM,,,,,,,,
0.01 µM,> 2 µM,Nc1ccn([C@@H]2CS[C@H](CO)O2)c(=O)n1 [LAMIVUDINE],> 87.2 µM,> 10,,> 200,> 39,,> 2 µM,,< 0.01 µM,> 2 µM,> 254,,,,

SMILES,EC50 (Hepatitis B virus [5]),EC90 (Hepatitis B virus [5]),CC50 at 120 h [1],selectivity ratio [2],EC50 [3],selectivity ratio [4],selectivity ratio [6],EC50 [7],CC50 [8],half-life at 0.1 µM [9],EC50 (Hepatitis B virus [10]),EC90 (Hepatitis B virus [10]),selectivity ratio [11],Drug metabolism [12],Stability [13],half-life at 100 µM [14],remaining at 14 h [15]
Cc1cn([C@H]2C[C@@H](OCP(=O)(N[C@@H](CC(=O)OCCC(C)C)C(=O)OCCC(C)C)Oc3ccccc3)CO2)c(=O)[nH]c1=O (some centres not stated),0.25 µM,> 100 µM,42.2 µM,3860,0.011 µM,136,2350,0.0173 µM,34 µM,,,,,,,,
CC(C)OC(=O)[C@H](C)NP(=O)(CO[C@H]1CO[C@@H](n2cnc3c(=O)[nH]c(N)nc32)C1)Oc1ccccc1 (some centres not stated),> 100 µM,> 100 µM,≥ 112 µM,,> 112 µM,,,> 112 µM,> 100 µM,,,,,,,,
CC(C)CCOC(=O)C[C@H](NP(=O)(CO[C@H]1CO[C@@H](n2cnc3c(N)ncnc32)C1)Oc1ccccc1)C(=O)OCCC(C)C (some centres not stated),0.01 µM,0.98 µM,16.9 µM,4810,0.0036 µM,> 1250,792,0.0216 µM,35.2 µM,8 min,< 0.01 µM,0.36 µM,8810,Metabolite_Detected,Unstable,12.1 min,43%
CC(C)OC(=O)[C@H](C)NP(=O)(CO[C@H]1CO[C@@H](n2ccc(N)nc2=O)C1)Oc1ccccc1 (some centres not stated),47.9 µM,,> 160 µM,,> 160 µM,> 2,,> 160 µM,> 100 µM,,,,,,,,
